# Experimental data gathered from unrelated publications.
# Each line is one published result; the experiments were not run side by side.
Structure (SMILES),target or system,test,system,setting,quantity,result
O=C(O)c1cn(C2CC2)c2cc(N3CCNCC3)c(F)cc2c1=O,Serratia marcescens,microbial growth,DSM30121,,MIC,0.5 µg/mL
Oc1ccccc1-c1nc2ccccc2[nH]1,human Rhabdomyosarcoma cell,"cell growth or viability, MTT",,48 h,IC50,15.4 µM
C/C=C(\C)c1cc(OC(=O)c2c(O)c(C)c(O)c(Cl)c2/C(C)=C/C)c(C)c(O)c1C(=O)O,Enterococcus gallinarum,"microbial growth, broth dilution",GALLINARUM,,MIC,64 µg/mL
C[C@@H](Oc1cc(-c2cnn(C3CCNCC3)c2)cnc1N)c1c(Cl)ccc(F)c1Cl,NCI-H3122,"cell growth or viability, MTT",,"5 µg/mL, 72 h",inhibition,85.8%
CN(C)[C@@H]1C(O)=C(C(N)=O)C(=O)[C@@]2(O)C(O)=C3C(=O)c4c(O)c(N)nc(Cl)c4C[C@H]3C[C@@H]12,Enterobacter cloacae,"microbial growth, broth dilution",ATCC13047,,MIC,1 µg/mL
O=[N+]([O-])c1cccc(-c2nc3ccccc3[nH]2)c1,human Rhabdomyosarcoma cell,"cell growth or viability, MTT",,48 h,IC50,50.3 µM
CN(C)c1cc(CNCC(C)(C)C)c(O)c2c1C[C@H]1C[C@H]3[C@H](N(C)C)C(O)=C(C(N)=O)C(=O)[C@@]3(O)C(O)=C1C2=O,Enterobacter cloacae,"microbial growth, broth dilution",ATCC13047,,MIC,4 µg/mL
CCOc1ccc(-c2nc3ccccc3[nH]2)cc1,human Rhabdomyosarcoma cell,"cell growth or viability, MTT",,48 h,IC50,25.1 µM
CN(C)[C@@H]1C(O)=C(C(N)=O)C(=O)[C@@]2(O)C(O)=C3C(=O)c4c(cnc(-c5ccccc5)c4O)C[C@H]3C[C@@H]12.Cl.Cl,Enterobacter cloacae,"microbial growth, broth dilution",ATCC13047,,MIC,> 32 µg/mL
Cc1cc(Nc2ncc(Cl)c(Nc3ccccc3S(=O)(=O)C(C)C)n2)c(OC(C)C)cc1C1CCNCC1,NCI-H3122,"cell growth or viability, MTT",,"10 µg/mL, 72 h",inhibition,93%
